Experimental findings from ChEMBL document CHEMBL4304755, “Diacetal Ditellurides as Highly Active and Selective Antiparasitic Agents toward Leishmania amazonensis” (ACS Med Chem Lett, 2019) are described below.

Data set [1] has as its system Leishmania amazonensis. The data set is described as follows: Antileishmanial activity against amastigotes stage of Leishmania amazonensis MHOM/BR/Josefa infected in BALB/c mouse peritoneal macrophage incubated for 48 hrs by Giemsa staining based microscopic method. The data set is classed as functional, organism-based. The essentials: (§1)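 Intracellular amastigotes in macrophages and the matched macrophage cytotoxicity readout. Values are mean ± SD from three different experiments.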

The nature of data set [2]: Selectivity index, ratio of CC50 for BALB/c mouse peritoneal macrophage to IC50 for amastigotes stage of Leishmania amazonensis MHOM/BR/Josefa infected in BALB/c mouse peritoneal macrophage. The data set is classed as toxicity. As to conditions: peritoneal macrophages, read-out: Ratio CC50/IC50.
A short description of data set [3]: Cytotoxicity against BALB/c mouse peritoneal macrophages incubated for 48 hrs by MTT assay. It is filed as cell-based, Peritoneal macrophage. The essentials: as §1
For orientation: Tetrazolium assays rely on reduction of a dye to a coloured formazan, in cell work by metabolically active cells.

Data set [4] relates to Leishmania amazonensis. The data set is described as follows: Ratio of IC50 for miltefosine to IC50 for test compound for antileishmanial activity against promastigote stage of Leishmania amazonensis MHOM/BR/Josefa incubated for 72 hrs by XTT assay. The data set is classed as functional.
Data set [5] relates to Leishmania amazonensis. Kind of data set: Antileishmanial activity against promastigote stage of Leishmania amazonensis MHOM/BR/Josefa incubated for 72 hrs by XTT assay. The data set is classed as functional, organism-based. The essentials: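 Promastigotes; IC50 is the concentration giving 50% growth inhibition. Values are mean ± SD of three separate experiments.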
Data set [6] in a line: Selectivity index, ratio of CC50 for mouse J774A1 cells to IC50 for promastigote stage of Leishmania amazonensis MHOM/BR/Josefa. It is filed as toxicity. As to conditions: read-out: Ratio CC50/IC50. The essentials:
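SI is calculated as CC50 on J774A1 cells divided by the corresponding IC50 on promastigotes.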

Another data set concerns Leishmania chagasi. Kind of data set: Antileishmanial activity against amastigotes stage of Leishmania chagasi MHOM/BR/1972/LD infected in BALB/c mouse bone-marrow derived macrophages incubated for 3 days by hematoxylin-eosin staining based cell counting method. The data set is classed as functional, organism-based. Conditions: 72 h.
In data set [7] the test system is Leishmania amazonensis. The data set is described as follows: Antileishmanial activity against promastigote stage of Leishmania amazonensis MHOM/BR/73/M2269 by erythrosine-B staining based Neubauer chamber based cell counting method. It is filed as functional, organism-based.

Consider `CC1(c2ccc([Te][Te]c3ccc(C4(C)OCCO4)cc3)cc2)OCCO1`, for which the concentration for half-maximal inhibition (IC50) (commonly the concentration that gives 50% inhibition) in the data set with Leishmania amazonensis [1] came out at 0.5 µM; with Leishmania amazonensis [5] it was 0.9 µM. The selectivity ratio in data set [2] came to 18; in data set [6], 194. In addition, the CC50 (commonly the concentration giving 50% cytotoxicity) at 48 h in data set [3] turned out to be 8.3 µM. Besides, in the data set on Leishmania amazonensis [4], the “Ratio IC50” value stood at 20.

On to `CC1(c2ccccc2[Te][Te]c2ccccc2C2(C)OCCO2)OCCO1`, for which, in the data set on Leishmania amazonensis [4], the “Ratio IC50” value was found to be 3. Moreover, in the data set on Leishmania amazonensis [5], the IC50 stood at 8 µM. In data set [6], the selectivity ratio was 2.

Take `c1ccc([Te][Te]c2ccccc2)cc1`: in the data set with Leishmania amazonensis [5], the half-maximal inhibitory concentration (IC50) was determined as 1.4 µM. The selectivity ratio in data set [6] turned out to be 42.

Turning to `COc1ccc([Te]2(Cl)OC3(CCCCC3)/C2=C\Cl)cc1` (stereo unspecified), it took 0.5 µM to reach half-maximal inhibition with Leishmania chagasi (IC50). In other words, the sub-micromolar range.

Regarding `CC1(c2cccc([Te][Te]c3cccc(C4(C)OCCO4)c3)c2)OCCO1`, in the data set with Leishmania amazonensis [4], the “Ratio IC50” value stood at 20. Moreover, the IC50 in the data set on Leishmania amazonensis [5] was found to be 0.9 µM. Also, in data set [6], the selectivity ratio is 25.

In turn, `CC[N+](CC)(CC)Cc1ccccc1.ClC1=C[Te-](Cl)(Cl)(Cl)OC1` gave a half-maximal inhibitory concentration (IC50) with Leishmania amazonensis [7] of 4 µM.

As for `CCCCCCCCCCCCCCCCOP(=O)([O-])OCC[N+](C)(C)C` [MILTEFOSINE], the IC50 was 1.7 µM in the data set on Leishmania amazonensis [1] and 20.7 µM with Leishmania amazonensis [5]. For the same molecule, the selectivity ratio was 12 in data set [2] and 3 in data set [6]. Further, in data set [3], the midpoint of cytotoxicity, the CC50 at 48 h, lay at 20.3 µM.
